In brackets after ≈: the same amount, converted by molar mass.
How the values were obtained:
Staphylococcus aureus [1] = assay: Antibacterial activity against Staphylococcus aureus ATCC 25923 measured after 24 hrs by two-fold serial dilution method; type: functional; conditions: ATCC 25923, 24 h
Summary of the method: (§1)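 MIC by two-fold serial broth microdilution in 96-well plates, following NCCLS recommendations. Chloromycin, norfloxacin and fluconazole serve as reference drugs. The MIC is read as the lowest concentration that inhibits growth, in µg/mL.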

Staphylococcus aureus [2] = assay: Antibacterial activity against methicillin-resistant Staphylococcus aureus N315 measured after 24 hrs by two-fold serial dilution method; type: functional; conditions: N315, 24 h
Summary of the method: (§2)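 Two-fold serial dilution in 96-well microtest plates following NCCLS guidance (micro broth dilution). Chloromycin and norfloxacin serve as positive controls. MIC is reported in µg/mL.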

Bacillus subtilis = assay: Antibacterial activity against Bacillus subtilis measured after 24 hrs by two-fold serial dilution method; type: functional; summary of the method: as §1
Micrococcus luteus = assay: Antibacterial activity against Micrococcus luteus ATCC 4698 measured after 24 hrs by two-fold serial dilution method; type: functional; conditions: NCTC 2665, 24 h; summary of the method: as §1
Proteus vulgaris = assay: Antibacterial activity against Bacillus proteus ATCC 13315 measured after 24 hrs by two-fold serial dilution method; type: functional; conditions: ATCC 13315, 24 h; summary of the method: as §1
Escherichia coli = assay: Antibacterial activity against Escherichia coli JM109 measured after 24 hrs by two-fold serial dilution method; type: functional; conditions: JM109, 24 h; summary of the method: as §1
Pseudomonas aeruginosa = assay: Antibacterial activity against Pseudomonas aeruginosa measured after 24 hrs by two-fold serial dilution method; type: functional; summary of the method: as §1
Salmonella typhi = assay: Antibacterial activity against Salmonella typhi measured after 24 hrs by two-fold serial dilution method; type: functional, Salmonella enterica subsp. enterica serovar Typhi; conditions: Salmonella enterica; summary of the method: as §2
Candida albicans = assay: Antifungal activity against Candida albicans ATCC 76615 measured after 24 hrs by two-fold serial dilution method; type: functional; conditions: ATCC 76615, 24 h; summary of the method: as §1
[3] = Antifungal activity against Candida utilis measured after 24 hrs by two-fold serial dilution method; type: functional; conditions: Cyberlindnera jadinii; summary of the method: as §1
[4] = Antifungal activity against Saccharomyces cerevisiae measured after 24 hrs by two-fold serial dilution method; type: functional; summary of the method: as §1
Aspergillus flavus = assay: Antifungal activity against Aspergillus flavus measured after 24 hrs by two-fold serial dilution method; type: functional; summary of the method: as §1

SMILES | MIC (Staphylococcus aureus [1]) | MIC (Staphylococcus aureus [2]) | MIC (Bacillus subtilis) | MIC (Micrococcus luteus) | MIC (Proteus vulgaris) | MIC (Escherichia coli) | MIC (Pseudomonas aeruginosa) | MIC (Salmonella typhi) | MIC80 (Candida albicans) | MIC80 [3] | MIC80 [4] | MIC80 (Aspergillus flavus)
COc1ccc2cc3[n+](cc2c1OCc1nc2ccccc2n1Cc1cccc(F)c1)CCc1cc2c(cc1-3)OCO2.[Cl-] | 512 µg/mL | 512 µg/mL | 512 µg/mL | 16 µg/mL | 128 µg/mL | 512 µg/mL | 256 µg/mL | 256 µg/mL | 512 µg/mL | 8 µg/mL | 256 µg/mL | 32 µg/mL
OC(Cn1cncn1)(Cn1cncn1)c1ccc(F)cc1F [FLUCONAZOLE] | – | – | – | – | – | – | – | – | 1 µg/mL (≈ 3.27 µM) | 8 µg/mL (≈ 26.1 µM) | 16 µg/mL (≈ 52.2 µM) | 256 µg/mL (≈ 836 µM)
CCCCCCCCCCCCCCCCCCn1c(COc2c(OC)ccc3cc4[n+](cc23)CCc2cc3c(cc2-4)OCO3)nc2ccccc21.[Cl-] | 512 µg/mL | 512 µg/mL | 512 µg/mL | 512 µg/mL | 64 µg/mL | 512 µg/mL | 512 µg/mL | 256 µg/mL | 512 µg/mL | 128 µg/mL | 512 µg/mL | 512 µg/mL
CCCn1c(COc2c(OC)ccc3cc4[n+](cc23)CCc2cc3c(cc2-4)OCO3)nc2ccccc21.[Cl-] | 128 µg/mL | 4 µg/mL | 64 µg/mL | 32 µg/mL | 256 µg/mL | 256 µg/mL | 64 µg/mL | 4 µg/mL | 64 µg/mL | 16 µg/mL | 512 µg/mL | 16 µg/mL
COc1ccc2cc3[n+](cc2c1OCc1nc2ccccc2n1Cc1ccc([N+](=O)[O-])cc1)CCc1cc2c(cc1-3)OCO2.[Cl-] | 64 µg/mL | 512 µg/mL | 512 µg/mL | 32 µg/mL | 32 µg/mL | 32 µg/mL | 512 µg/mL | 256 µg/mL | 128 µg/mL | 32 µg/mL | 128 µg/mL | 64 µg/mL
COc1ccc2cc3[n+](cc2c1OCc1nc2ccccc2[nH]1)CCc1cc2c(cc1-3)OCO2.[Cl-] | 512 µg/mL | 256 µg/mL | 512 µg/mL | 32 µg/mL | 256 µg/mL | 512 µg/mL | 256 µg/mL | 16 µg/mL | 256 µg/mL | 64 µg/mL | 512 µg/mL | 32 µg/mL
CCCCCCCCCCn1c(COc2c(OC)ccc3cc4[n+](cc23)CCc2cc3c(cc2-4)OCO3)nc2ccccc21.[Cl-] | 16 µg/mL | 16 µg/mL | 32 µg/mL | 32 µg/mL | 512 µg/mL | 32 µg/mL | 16 µg/mL | 2 µg/mL | 8 µg/mL | 8 µg/mL | 512 µg/mL | 8 µg/mL
COc1ccc2cc3[n+](cc2c1OCc1nc2ccccc2n1Cc1ccc(Cl)cc1)CCc1cc2c(cc1-3)OCO2.[Cl-] | 32 µg/mL | 512 µg/mL | 512 µg/mL | 8 µg/mL | 8 µg/mL | 2 µg/mL | 512 µg/mL | 2 µg/mL | 512 µg/mL | 4 µg/mL | 512 µg/mL | 4 µg/mL
CCCCCn1c(COc2c(OC)ccc3cc4[n+](cc23)CCc2cc3c(cc2-4)OCO3)nc2ccccc21.[Cl-] | 64 µg/mL | 16 µg/mL | 32 µg/mL | 32 µg/mL | 128 µg/mL | 128 µg/mL | 64 µg/mL | 4 µg/mL | 32 µg/mL | 8 µg/mL | 512 µg/mL | 16 µg/mL
CCn1cc(C(=O)O)c(=O)c2cc(F)c(N3CCNCC3)cc21 [NORFLOXACIN] | 2 µg/mL (≈ 6.26 µM) | 8 µg/mL (≈ 25.1 µM) | 4 µg/mL (≈ 12.5 µM) | 2 µg/mL (≈ 6.26 µM) | 8 µg/mL (≈ 25.1 µM) | 1 µg/mL (≈ 3.13 µM) | 16 µg/mL (≈ 50.1 µM) | 4 µg/mL (≈ 12.5 µM) | – | – | – | –

Source: ChEMBL document CHEMBL3865797, “Design, synthesis and biological evaluation of berberine-benzimidazole hybrids as new type of potentially DNA-targeting antimicrobial agents” (Eur J Med Chem, 2016)
